# Test results as given in ChEMBL document CHEMBL4177653, “Identification of nitroimidazole-oxime derivatives targeting the polo-box domain of polo-like kinase 1” (Bioorg Med Chem, 2017).
# Legend:
# HeLa = assay: Antiproliferative activity against human HeLa cells after 72 hrs by MTT assay; format: functional, cell-based
# Procedure, shortened: (§1)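 Cells kept in high-glucose DMEM with L-glutamine, 10% FBS, penicillin/streptomycin, at 37 °C and 5% CO2. Seeded in 96-well plates and preincubated 48 h. Compounds added at preset concentrations (6 wells each; erlotinib as positive reference) for 72 h. MTT in PBS (2.5 mg/mL) added for 4 h, formazan dissolved in DMSO, A570 read. IC50 is the concentration leaving 50% of cells surviving. Mean ± SD of three independent experiments in triplicate.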
# [1] = Cytotoxicity against human 293T cells after 72 hrs by MTT assay; format: cell-based; conditions: HEK-293T cells
# MGC-803 [2] = assay: Antiproliferative activity against human MGC803 cells after 72 hrs by MTT assay; format: functional, cell-based; conditions: MGC-803, 72 h; procedure, shortened: as §1
# MCF7 = assay: Antiproliferative activity against human MCF7 cells after 72 hrs by MTT assay; format: functional, cell-based; conditions: MCF7, 72 h; procedure, shortened: as §1
# HepG2 = assay: Antiproliferative activity against human HepG2 cells after 72 hrs by MTT assay; format: functional, cell-based; conditions: HepG2, 72 h; procedure, shortened: as §1
# MGC-803 [3] = assay: Induction of apoptosis in human MGC803 cells assessed as necrotic cells at 0.01 uM after 24 hrs by Annexin V-FITC/propidium iodide staining-based flow cytometry (reference value: 0%); format: functional
# MGC-803 [4] = assay: Induction of apoptosis in human MGC803 cells assessed as late apoptotic cells at 0.06 uM after 24 hrs by Annexin V-FITC/propidium iodide staining-based flow cytometry (reference value: 0%); format: functional
# MGC-803 [5] = assay: Induction of apoptosis in human MGC803 cells after 24 hrs by Annexin V-FITC/propidium iodide staining-based flow cytometry; format: functional, cell-based
# MGC-803 [6] = assay: Induction of apoptosis in human MGC803 cells assessed as late apoptotic cells at 0.12 uM after 24 hrs by Annexin V-FITC/propidium iodide staining-based flow cytometry (reference value: 0%); format: functional
# MGC-803 [7] = assay: Induction of apoptosis in human MGC803 cells assessed as early apoptotic cells at 0.01 uM after 24 hrs by Annexin V-FITC/propidium iodide staining-based flow cytometry (reference value: 0.1%); format: functional
# MGC-803 [8] = assay: Induction of apoptosis in human MGC803 cells assessed as viable cells at 0.01 uM after 24 hrs by Annexin V-FITC/propidium iodide staining-based flow cytometry (reference value: 99.9%); format: functional; conditions: MGC-803, 24 h, read-out: Activity
# MGC-803 [9] = assay: Induction of apoptosis in human MGC803 cells assessed as early apoptotic cells at 0.12 uM after 24 hrs by Annexin V-FITC/propidium iodide staining-based flow cytometry (reference value: 0.1%); format: functional
# MGC-803 [10] = assay: Induction of apoptosis in human MGC803 cells assessed as early apoptotic cells at 0.06 uM after 24 hrs by Annexin V-FITC/propidium iodide staining-based flow cytometry (reference value: 0.1%); format: functional
# MGC-803 [11] = assay: Induction of apoptosis in human MGC803 cells assessed as necrotic cells at 0.12 uM after 24 hrs by Annexin V-FITC/propidium iodide staining-based flow cytometry (reference value: 0%); format: functional
# MGC-803 [12] = assay: Induction of apoptosis in human MGC803 cells assessed as viable cells at 0.12 uM after 24 hrs by Annexin V-FITC/propidium iodide staining-based flow cytometry (reference value: 99.9%); format: functional; conditions: MGC-803, 24 h, read-out: Activity
# MGC-803 [13] = assay: Induction of apoptosis in human MGC803 cells assessed as late apoptotic cells at 0.01 uM after 24 hrs by Annexin V-FITC/propidium iodide staining-based flow cytometry (reference value: 0%); format: functional
# MGC-803 [14] = assay: Induction of apoptosis in human MGC803 cells assessed as necrotic cells at 0.06 uM after 24 hrs by Annexin V-FITC/propidium iodide staining-based flow cytometry (reference value: 0%); format: functional
# MGC-803 [15] = assay: Induction of apoptosis in human MGC803 cells assessed as viable cells at 0.06 uM after 24 hrs by Annexin V-FITC/propidium iodide staining-based flow cytometry (reference value: 99.9%); format: functional; conditions: MGC-803, 24 h, read-out: Activity
SMILES,IC50 (HeLa) [µg/mL],CC50 at 72 h [1] [µg/mL],IC50 (MGC-803 [2]) [µg/mL],IC50 (MCF7) [µg/mL],IC50 (HepG2) [µg/mL],also measured
Cc1nc([N+](=O)[O-])cn1C/C(=N/OC(=O)c1ccc(F)cc1)c1ccc(Br)cc1,7.24,23000,1.24,2.12,1.22,–
Cc1nc([N+](=O)[O-])cn1C/C(=N/OC(=O)c1cccc(Cl)c1)c1ccc(Br)cc1,4.09,700,0.18,0.84,1.15,–
Cc1nc([N+](=O)[O-])cn1C/C(=N/OC(=O)c1ccc(Cl)cc1)c1ccc(Br)cc1,8.79,230,0.45,2.79,1.34,–
Cc1nc([N+](=O)[O-])cn1C/C(=N/OC(=O)c1ccc(Cl)nc1)c1ccc(Br)cc1,0.96,250,0.82,0.79,0.71,–
Cc1nc([N+](=O)[O-])cn1C/C(=N/OC(=O)c1cccnc1Cl)c1ccc(Br)cc1,1.28,12000,0.73,0.76,0.76,–
Cc1nc([N+](=O)[O-])cn1C/C(=N/OC(=O)c1ccccc1Cl)c1ccc(Br)cc1,8.53,530,0.16,1.27,1.33,–
Cc1nc([N+](=O)[O-])cn1C/C(=N/OC(=O)c1ccncc1)c1ccc(Br)cc1,1.63,80,0.02,0.87,0.81,–
Cc1cccc(C(=O)O/N=C(/Cn2cc([N+](=O)[O-])nc2C)c2ccc(Br)cc2)c1,12.3,1300,3.25,2.82,10.7,–
COc1ccc(C(=O)O/N=C(/Cn2cc([N+](=O)[O-])nc2C)c2ccc(Br)cc2)cn1,2.35,980,0.03,0.89,0.92,–
COc1ccc(C(=O)O/N=C(/Cn2cc([N+](=O)[O-])nc2C)c2ccc(Br)cc2)cc1,6.54,1600,0.34,3.15,1.25,–
Cc1nc([N+](=O)[O-])cn1C/C(=N/OC(=O)c1ccccc1)c1ccc(Br)cc1,> 20,32000,3.66,> 20,14,–
Cc1nc([N+](=O)[O-])cn1C/C(=N/OC(=O)c1ccccc1Br)c1ccc(Br)cc1,> 20,150,2.63,3.79,4.38,–
Cc1nc([N+](=O)[O-])cn1C/C(=N\O)c1ccc(Br)cc1,> 20,–,> 20,> 20,17.4,–
Cc1ccccc1C(=O)O/N=C(/Cn1cc([N+](=O)[O-])nc1C)c1ccc(Br)cc1,9.76,3800,0.84,2.15,2.37,–
Cc1nc([N+](=O)[O-])cn1C/C(=N/OC(=O)c1ccccc1[N+](=O)[O-])c1ccc(Br)cc1,11.3,230,2.54,7.13,6.59,–
COc1ccccc1C(=O)O/N=C(/Cn1cc([N+](=O)[O-])nc1C)c1ccc(Br)cc1,> 20,500,3.53,3.13,> 20,–
Cc1nc([N+](=O)[O-])cn1C/C(=N/OC(=O)c1cccnc1)c1ccc(Br)cc1,1.51,50,0.01,0.78,0.73,–
Cc1nc([N+](=O)[O-])cn1C/C(=N/OC(=O)c1ccc([N+](=O)[O-])cc1)c1ccc(Br)cc1,12.4,160,0.37,0.86,1.43,–
Cc1nc([N+](=O)[O-])cn1C/C(=N/OC(=O)c1ccc(Br)cc1)c1ccc(Br)cc1,5.67,330,1.48,2.56,2.56,–
CC1=CC(=O)C(C(C)C)=CC1=O [THYMOQUINONE],–,140,–,–,–,–
Cc1nc([N+](=O)[O-])cn1C/C(=N/OC(=O)c1cccc(Br)c1)c1ccc(Br)cc1,2.57,180,0.04,1.37,0.86,–
O=c1[nH]cc(F)c(=O)[nH]1 [FLUOROURACIL],3.82,–,1.8,2.19,2.24,–
Cc1nc([N+](=O)[O-])cn1C/C(=N/OC(=O)c1cccc(F)c1)c1ccc(Br)cc1,4.55,530,0.21,1.87,0.97,–
Cc1ccc(C(=O)O/N=C(/Cn2cc([N+](=O)[O-])nc2C)c2ccc(Br)cc2)cc1,0.96,270,0.81,1.54,0.96,–
Cc1ccc(C(=O)O/N=C(/Cn2cc([N+](=O)[O-])nc2C)c2ccc(Br)cc2)cn1,0.86,8300,0.005,0.72,0.75,Activity (MGC-803 [3]): 1.2%; Activity (MGC-803 [4]): 43.2%; Activity (MGC-803 [5]): Dose-dependent effect; Activity (MGC-803 [6]): 64.6%; Activity (MGC-803 [7]): 9.7%; viability at 0.01 µM (MGC-803 [8]): 61%; Activity (MGC-803 [9]): 16.9%; Activity (MGC-803 [10]): 15.4%; Activity (MGC-803 [11]): 0.1%; viability at 0.12 µM (MGC-803 [12]): 18.4%; Activity (MGC-803 [13]): 28.1%; Activity (MGC-803 [14]): 0.2%; viability at 0.06 µM (MGC-803 [15]): 41.2%
